Converted amounts (≈) assume the structure as drawn.
Tests used:
[1] = test system: NCI-H460; experiment: Growth inhibition of human NCI-H460 cells using DMSO as solvent after 48 hrs by sulforhodamine B assay; format: functional
How it was run: (§1)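 NCI-standard SRB protocol. Cells in RPMI1640 with 5% fetal bovine serum were seeded in 96-well plates and held 24 h before serial compound dilutions were added. After 48 h, cells were fixed with trichloroacetic acid, stained with sulforhodamine B and read by optical density. GI50 is the concentration giving 50% reduction in net protein increase.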

[2] = Growth inhibition of human KM20L2 cells using DMSO as solvent after 48 hrs by sulforhodamine B assay; format: functional, KM-20L2; how it was run: as §1
[3] = test system: DU-145; experiment: Growth inhibition of human DU145 cells using DMSO as solvent after 48 hrs by sulforhodamine B assay; format: functional; how it was run: as §1
[4] = test system: SF-268; experiment: Growth inhibition of human SF268 cells using DMSO as solvent after 48 hrs by sulforhodamine B assay; format: functional; how it was run: as §1
[5] = test system: MCF7; experiment: Growth inhibition of human MCF7 cells using DMSO as solvent after 48 hrs by sulforhodamine B assay; format: functional; how it was run: as §1
[6] = Growth inhibition of human BxPC3 cells using DMSO as solvent after 48 hrs by sulforhodamine B assay; format: functional, BXPC-3; how it was run: as §1
[7] = test system: SF-268; experiment: Growth inhibition of human SF268 cells using MeOH as solvent after 48 hrs by sulforhodamine B assay; format: functional; details: SF-268, 48 h; how it was run: as §1
[8] = Growth inhibition of human BxPC3 cells using MeOH as solvent after 48 hrs by sulforhodamine B assay; format: functional; details: BXPC-3, 48 h; how it was run: as §1
[9] = test system: DU-145; experiment: Growth inhibition of human DU145 cells using MeOH as solvent after 48 hrs by sulforhodamine B assay; format: functional; details: DU-145, 48 h; how it was run: as §1
[10] = Growth inhibition of human KM20L2 cells using MeOH as solvent after 48 hrs by sulforhodamine B assay; format: functional; details: KM-20L2, 48 h; how it was run: as §1
[11] = test system: NCI-H460; experiment: Growth inhibition of human NCI-H460 cells using MeOH as solvent after 48 hrs by sulforhodamine B assay; format: functional; details: NCI-H460, 48 h; how it was run: as §1
[12] = test system: MCF7; experiment: Growth inhibition of human MCF7 cells using MeOH as solvent after 48 hrs by sulforhodamine B assay; format: functional; details: MCF7, 48 h; how it was run: as §1

Compound	GI50 [1]	GI50 [2]	GI50 [3]	GI50 [4]	GI50 [5]	GI50 [6]	GI50 [7]	GI50 [8]	GI50 [9]	GI50 [10]	GI50 [11]	GI50 [12]
CC(C)[C@H]1NC(=O)[C@@H]2CCCN2C(=O)[C@H]([C@H](C)Cc2ccccc2)NC(=O)[C@@H]2CCCN2C(=O)[C@@H](C(C)C)N(C)C(=O)[C@@H](C(C)C)OC(=O)[C@@H]2CCCN2C(=O)[C@H](C)OC(=O)[C@@H]1C (stereo in doubt)	0.27 µg/mL (≈ 0.307 µM)	0.013 µg/mL (≈ 0.0148 µM)	0.009 µg/mL (≈ 0.0102 µM)	0.016 µg/mL (≈ 0.0182 µM)	0.027 µg/mL (≈ 0.0307 µM)	0.05 µg/mL (≈ 0.0569 µM)						
CC(C)[C@H]1NC(=O)[C@@H]2CCCN2C(=O)[C@H]([C@H](C)Cc2ccccc2)NC(=O)[C@@H]2CCCN2C(=O)[C@@H](C(C)C)N(C)C(=O)[C@@H](C(C)C)OC(=O)[C@@H]2CCCN2C(=O)[C@H](C)OC(=O)[C@@H]1C (stereo in doubt; 1)	>10 µg/mL	>10 µg/mL	>10 µg/mL	>10 µg/mL	>10 µg/mL	>10 µg/mL	> 10 µg/mL	> 10 µg/mL	> 10 µg/mL	> 10 µg/mL	> 10 µg/mL	> 10 µg/mL

Source: ChEMBL document CHEMBL3576759, “Antineoplastic agents. 599. Total synthesis of dolastatin 16” (2015)
